From ChEMBL document CHEMBL4325899, “Synthesis and photocytotoxic activity of [1,2,3]triazolo[4,5-h][1,6]naphthyridines and [1,3]oxazolo[5,4-h][1,6]naphthyridines” (Eur J Med Chem, 2019) come the findings set out here.

The structures appear in SMILES notation. Active and inactive are the calls of the source. No cut-off for these calls is given here.

A short description of series [1]: Selectivity index, ratio of EC50 for human MCF10A cells under UV irradiation at 1.5 J/cm2 to EC50 for human A375 cells under UV irradiation at 1.5 J/cm2. Type of series: toxicity. The following applies: MCF10A cells versus A375 cells, read-out: Ratio EC50. The method, boiled down:
(§1)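 SI is the EC50 under irradiation in non-tumor MCF10A cells divided by the EC50 under irradiation in the tumor line. Both were MTT read-outs 72 h after 1.5 J/cm² at 365 nm.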

For series [2], the system named is MCF7. Description: Induction of apoptosis in human MCF7 cells assessed as necrotic cells at EC25 to EC75 after 4 hrs in presence of photoirradiation by Annexin V-FITC/propidium iodide staining-based flow cytometric analysis relative to control. The series is classed as functional. On the technique in general: A flow cytometer gives signals particle by particle.

Series [3] concerns MCF7. Nature of the series: Induction of lysosomal activation in human MCF7 cells at 2 uM after 20 mins in presence of UV irradiation by Lysotracker Green DND 26 staining-based confocal microscopic analysis. Type of series: functional, cell-based. In a few lines: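 MCF7 cells (4x10⁵) on glass slides were loaded with LysoTracker Green DND-26 (175 nM) for 45 min in phenol-red-free, serum-free medium, before 2 µM compound with or without UV activation. Cells were fixed in 2% PFA 20 min or 2 h after UV and imaged confocally (ex 488 nm, em 500–530 nm). Controls were untreated cells with and without irradiation, and cells given PMA (400 nM).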

For series [4], the system named is MCF7. Nature of the series: Cell cycle arrest in human MCF7 cells assessed as accumulation of cells at subG1 phase at EC50 after 24 hrs under UV-irradiation by propidium iodide staining-based flow cytometric analysis (reference value: 4.8%). Type of series: functional.
Series [5] can be described thus: Phototoxicity index, ratio of CC50 for human MCF10A cells to EC50 for human MCF10A cells under UV irradiation at 1.5 J/cm2. Type of series: cell-based, MCF-10A. The following applies: read-out: Ratio CC50/EC50.
The test system of series [6] is MCF7. Nature of the series: Cell cycle arrest in human MCF7 cells assessed as accumulation of cells at subG1 phase at EC75 after 24 hrs under UV-irradiation by propidium iodide staining-based flow cytometric analysis (reference value: 4.8%). The series is classed as functional.
Series [7] can be described thus: Dark toxicity against human HT-29 cells preincubated for 5 mins followed by compound washout and measured after 72 hrs by MTT assay. Type of series: cell-based. In a few lines: (§2)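 Cells were plated and allowed to attach overnight. Compounds were diluted in DMSO (0.5% final), with each concentration in triplicate, and applied for 5 min. Cells were then washed in PBS and given fresh medium. Without irradiation, cells were held 72 h at up to 50 μM. MTT (5 mg/mL stock) was added for 4 h, crystals were dissolved in SDS/HCl overnight, and absorbance was read at 540 nm. CC50 is the concentration killing 50% of cells, taken as the mean of at least three experiments.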
In general terms: Tetrazolium assays rely on reduction of a dye to a coloured formazan, in cell work by metabolically active cells.

A short description of series [8]: Selectivity index, ratio of EC50 for human MCF10A cells under UV irradiation at 1.5 J/cm2 to EC50 for human HT-29 cells under UV irradiation at 1.5 J/cm2. Type of series: toxicity. The following applies: MCF10A cells versus HT-29 cells, read-out: Ratio EC50. The method, boiled down: as §1
The subject of series [9] is MCF7. Description: Cell cycle arrest in human MCF7 cells assessed as accumulation of cells at G2/M phase at EC25 after 24 hrs under UV-irradiation by propidium iodide staining-based flow cytometric analysis (reference value: 26.3%). The series is classed as functional.
Series [10] can be described thus: Dark toxicity against human MCF10A cells preincubated for 5 mins followed by compound washout and measured after 72 hrs by MTT assay. Type of series: cell-based, MCF-10A. The method, boiled down: as §2
Series [11] relates to MCF7. Nature of the series: Cell cycle arrest in human MCF7 cells assessed as accumulation of cells at G0/G1 phase at EC50 after 24 hrs under UV-irradiation by propidium iodide staining-based flow cytometric analysis (reference value: 44.2%). The series is classed as functional.
Series [12] concerns MCF7. Description: Induction of ROS generation in human MCF7 cells at 0.5 to 2 uM preincubated for 30 mins followed by irradiation at 1.5 J/cm2 for 2 hrs by H2DCFDA probe-based fluorescence assay (reference value: 100%). Type of series: functional. In a few lines: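 MCF7 cells (3x10⁴) were plated 24 h ahead to reach 80–90% confluence. Compounds were applied for 30 min in phenol-red-free, serum-free medium, and H2DCFDA (10 µM) was added 15 min before irradiation (1.5 J/cm², ~365 nm) or no irradiation. DCF fluorescence (485/535 nm) was read 2 h after light and expressed relative to untreated controls (100%). PMA (400 nM) served as positive control; three independent experiments.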

Series [13] relates to MCF7. Description: Phototoxicity against human MCF7 cells preincubated for 5 mins followed by compound washout and subsequent UV irradiation at 1.5 J/cm2 for 5 mins measured after 72 hrs by MTT assay. The series is classed as functional, cell-based. The following applies: MCF7, light or radiation study. In a few lines: (§3)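 Compounds were diluted in DMSO (0.5% final), applied in triplicate for 5 min, then washed out with PBS. After medium removal, cells were irradiated on ice for 5 min at 365 nm (1.5 J/cm²) and then kept 72 h at 37 °C. Viability was read by MTT at 540 nm and expressed relative to 0.5% DMSO controls given the same treatment. EC50 is the concentration killing 50%, as the mean ± SD of at least three experiments.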

Series [14] can be described thus: Drug localization in cytoplasm of human MCF7 cells at 2 uM measured after 30 to 60 mins by confocal microscopic analysis. Type of series: ADME, subcellular. The following applies: mcf7, 2 µM.
In another series the test system is HT-29. Description: Phototoxicity against human HT-29 cells preincubated for 5 mins followed by compound washout and subsequent UV irradiation at 1.5 J/cm2 for 5 mins measured after 72 hrs by MTT assay. Type of series: functional, cell-based. The following applies: HT-29, light or radiation study. In a few lines:
as §3

On to `COc1ccc(-c2nc3c(nc(C)c4ccc(-c5ccccc5)nc43)o2)cc1`, for which the values for the selectivity ratio in series [1], in series [5] and in [8] were 79, more than 58 and 72, respectively. For the same compound, the Activity with MCF7 [2] stood at 10%; in the series on MCF7 [4] it was 4.4%; in the series with MCF7 [6], 4.4%; with MCF7 [9] it was 26.8%; in the series with MCF7 [11] it was 43.1%; with MCF7 [12], 227%. Also, the result in the series on MCF7 [3] was Active. Further, the CC50 at 72 h in series [7] and in [10] was more than 50000 nM in each case. Also, the EC50 worked out at 10 nM in the series with MCF7 [13] and 12 nM in the series on HT-29. In series [14], the Drug uptake result was “Active”.

Usually CC50 stands for the concentration giving 50% cytotoxicity. A higher CC50 goes with lower toxicity to the cells. Usually EC50 stands for the concentration giving half of the maximal effect. A lower EC50 goes with higher potency in that assay.
